Test results: article PMC7744997 (Clinical Infectious Diseases: An Official Publication of …, 2020)

Experiment: Laboratory safety in RSV-infected infants
Assay type: in vivo, human
Procedure, shortened: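 Clinical laboratory tests were run in RSV-infected infants (>1 to ≤24 months) given oral drug or placebo once daily for 7 days. Abnormalities were graded with the DMID Pediatric Toxicity Tables (November 2007 version). Patients were followed for 28 days after randomisation.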

## CS(=O)(=O)CCCn1c(Cn2c(=O)n(CC(F)(F)F)c3ccncc32)cc2cc(Cl)ccc21 [JNJ-53718678]
Low (cohorts 1a,2a,3a), n=12
  Chloride: Above (treatment-emergent nongraded abnormality): 1 (8) no. (%)
  Chloride: Below (treatment-emergent nongraded abnormality): 0 no. (%)
  Eosinophils: Above (treatment-emergent nongraded abnormality): 4 (33) no. (%)
  Eosinophils: Below (treatment-emergent nongraded abnormality): 0 no. (%)
  Erythrocytes: Above (treatment-emergent nongraded abnormality): 1 (8) no. (%)
  Erythrocytes: Below (treatment-emergent nongraded abnormality): 0 no. (%)
  Hemoglobin Grade 1 (treatment-emergent worst toxicity grade): 1 (8) no. (%)
  Hemoglobin Grade 2 (treatment-emergent worst toxicity grade): 0 no. (%)
  Hyperkalemia Grade 1 (treatment-emergent worst toxicity grade): 4 (33) no. (%)
  Hyperkalemia Grade 2 (treatment-emergent worst toxicity grade): 0 no. (%)
  Hypoglycemia Grade 1 (treatment-emergent worst toxicity grade): 0 no. (%)
  Hyponatremia Grade 2 (treatment-emergent worst toxicity grade): 1 (8) no. (%)
  Leukocytes: Above (treatment-emergent nongraded abnormality): 1 (8) no. (%)
  Lymphocytes: Above (treatment-emergent nongraded abnormality): 2 (17) no. (%)
  Lymphocytes: Below (treatment-emergent nongraded abnormality): 0 no. (%)
Mid (cohorts 1b,2b,3b), n=9
  Eosinophils/leukocytes: Above (treatment-emergent nongraded abnormality): 3 (33) no. (%)
  Eosinophils/leukocytes: Below (treatment-emergent nongraded abnormality): 0 no. (%)
  Lymphocytes/leukocytes: Above (treatment-emergent nongraded abnormality): 3 (33) no. (%)
  Lymphocytes/leukocytes: Below (treatment-emergent nongraded abnormality): 1 (11) no. (%)
  Monocytes/leukocytes: Above (treatment-emergent nongraded abnormality): 3 (33) no. (%)
  Monocytes/leukocytes: Below (treatment-emergent nongraded abnormality): 1 (11) no. (%)
  Neutrophils/leukocytes: Above (treatment-emergent nongraded abnormality): 1 (11) no. (%)
  Neutrophils/leukocytes: Below (treatment-emergent nongraded abnormality): 3 (33) no. (%)
Mid (cohorts 1b,2b,3b), n=11
  Eosinophils: Above (treatment-emergent nongraded abnormality): 2 (18) no. (%)
  Eosinophils: Below (treatment-emergent nongraded abnormality): 0 no. (%)
  Lymphocytes: Above (treatment-emergent nongraded abnormality): 2 (18) no. (%)
  Lymphocytes: Below (treatment-emergent nongraded abnormality): 0 no. (%)
Mid (cohorts 1b,2b,3b), n=12
  Alkaline phosphatase: Above (treatment-emergent nongraded abnormality): 1 (8) no. (%)
  Alkaline phosphatase: Below (treatment-emergent nongraded abnormality): 2 (17) no. (%)
  Bicarbonate: Above (treatment-emergent nongraded abnormality): 2 (17) no. (%)
  Bicarbonate: Below (treatment-emergent nongraded abnormality): 2 (17) no. (%)
  Chloride: Above (treatment-emergent nongraded abnormality): 2 (17) no. (%)
  Chloride: Below (treatment-emergent nongraded abnormality): 1 (8) no. (%)
  Erythrocytes: Above (treatment-emergent nongraded abnormality): 1 (8) no. (%)
  Erythrocytes: Below (treatment-emergent nongraded abnormality): 2 (17) no. (%)
  Hemoglobin Grade 1 (treatment-emergent worst toxicity grade): 1 (8) no. (%)
  Hemoglobin Grade 2 (treatment-emergent worst toxicity grade): 1 (8) no. (%)
  Hyperkalemia Grade 1 (treatment-emergent worst toxicity grade): 3 (25) no. (%)
  Hyperkalemia Grade 2 (treatment-emergent worst toxicity grade): 1 (8.3) no. (%)
  Hypoglycemia Grade 1 (treatment-emergent worst toxicity grade): 0 no. (%)
  Hyponatremia Grade 2 (treatment-emergent worst toxicity grade): 0 no. (%)
  Leukocytes: Above (treatment-emergent nongraded abnormality): 2 (17) no. (%)
  Urea: Above (treatment-emergent nongraded abnormality): 0 no. (%)
  Urea: Below (treatment-emergent nongraded abnormality): 4 (33) no. (%)
Mid-high (cohort 1c), n=3
  Urea: Above (treatment-emergent nongraded abnormality): 0 no. (%)
  Urea: Below (treatment-emergent nongraded abnormality): 0 no. (%)
Mid-high (cohort 1c), n=4
  Alkaline phosphatase: Above (treatment-emergent nongraded abnormality): 0 no. (%)
  Alkaline phosphatase: Below (treatment-emergent nongraded abnormality): 1 (25) no. (%)
  Bicarbonate: Above (treatment-emergent nongraded abnormality): 0 no. (%)
  Bicarbonate: Below (treatment-emergent nongraded abnormality): 1 (25) no. (%)
  Chloride: Above (treatment-emergent nongraded abnormality): 2 (50) no. (%)
  Chloride: Below (treatment-emergent nongraded abnormality): 0 no. (%)
  Eosinophils/leukocytes: Above (treatment-emergent nongraded abnormality): 1 (25) no. (%)
  Eosinophils/leukocytes: Below (treatment-emergent nongraded abnormality): 1 (25) no. (%)
  Eosinophils: Above (treatment-emergent nongraded abnormality): 1 (25) no. (%)
  Eosinophils: Below (treatment-emergent nongraded abnormality): 0 no. (%)
  Erythrocytes: Above (treatment-emergent nongraded abnormality): 2 (50) no. (%)
  Erythrocytes: Below (treatment-emergent nongraded abnormality): 0 no. (%)
  Hemoglobin Grade 1 (treatment-emergent worst toxicity grade): 0 no. (%)
  Hemoglobin Grade 2 (treatment-emergent worst toxicity grade): 0 no. (%)
  Hyperkalemia Grade 1 (treatment-emergent worst toxicity grade): 2 (50) no. (%)
  Hyperkalemia Grade 2 (treatment-emergent worst toxicity grade): 0 no. (%)
  Hypoglycemia Grade 1 (treatment-emergent worst toxicity grade): 0 no. (%)
  Hyponatremia Grade 2 (treatment-emergent worst toxicity grade): 1 (25) no. (%)
  Leukocytes: Above (treatment-emergent nongraded abnormality): 0 no. (%)
  Lymphocytes/leukocytes: Above (treatment-emergent nongraded abnormality): 0 no. (%)
  Lymphocytes/leukocytes: Below (treatment-emergent nongraded abnormality): 0 no. (%)
  Lymphocytes: Above (treatment-emergent nongraded abnormality): 1 (25) no. (%)
  Lymphocytes: Below (treatment-emergent nongraded abnormality): 0 no. (%)
  Monocytes/leukocytes: Above (treatment-emergent nongraded abnormality): 0 no. (%)
  Monocytes/leukocytes: Below (treatment-emergent nongraded abnormality): 0 no. (%)
  Neutrophils/leukocytes: Above (treatment-emergent nongraded abnormality): 0 no. (%)
  Neutrophils/leukocytes: Below (treatment-emergent nongraded abnormality): 0 no. (%)
